In ChEMBL document CHEMBL1671834, “Novel 3-aryl indoles as progesterone receptor antagonists for uterine fibroids” (ACS Med Chem Lett, 2011) one finds IC50, inhibition and Ki data, which are given here for ten compounds.

A value given as a limit tells only on which side of the number the result lay.

In assay [1] the target is T1, Progesterone receptor (Homo sapiens, UniProt P06401).
T1 sequence (P06401 whole entry): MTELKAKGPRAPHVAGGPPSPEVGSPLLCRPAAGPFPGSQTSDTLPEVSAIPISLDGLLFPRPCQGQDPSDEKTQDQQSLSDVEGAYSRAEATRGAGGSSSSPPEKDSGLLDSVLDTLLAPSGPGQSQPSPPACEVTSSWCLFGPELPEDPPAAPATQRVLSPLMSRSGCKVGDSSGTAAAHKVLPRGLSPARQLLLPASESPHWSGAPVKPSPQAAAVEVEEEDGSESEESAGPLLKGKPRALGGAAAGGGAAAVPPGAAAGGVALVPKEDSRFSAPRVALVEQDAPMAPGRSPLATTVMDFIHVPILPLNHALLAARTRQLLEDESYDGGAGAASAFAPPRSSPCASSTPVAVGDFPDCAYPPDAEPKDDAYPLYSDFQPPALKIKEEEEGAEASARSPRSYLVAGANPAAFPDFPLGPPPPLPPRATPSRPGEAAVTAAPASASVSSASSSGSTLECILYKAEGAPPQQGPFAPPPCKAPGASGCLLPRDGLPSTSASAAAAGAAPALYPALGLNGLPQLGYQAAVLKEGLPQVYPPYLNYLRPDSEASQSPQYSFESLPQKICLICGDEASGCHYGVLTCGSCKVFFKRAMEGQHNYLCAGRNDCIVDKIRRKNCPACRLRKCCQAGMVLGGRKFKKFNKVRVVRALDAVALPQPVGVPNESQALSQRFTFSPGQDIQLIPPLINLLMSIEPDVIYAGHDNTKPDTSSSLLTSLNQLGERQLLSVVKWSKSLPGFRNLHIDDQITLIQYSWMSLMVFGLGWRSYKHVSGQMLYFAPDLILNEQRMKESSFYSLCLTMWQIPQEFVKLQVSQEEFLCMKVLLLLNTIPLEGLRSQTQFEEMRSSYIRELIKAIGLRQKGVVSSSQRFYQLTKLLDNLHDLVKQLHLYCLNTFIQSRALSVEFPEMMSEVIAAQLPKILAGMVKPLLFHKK
Briefly: Antagonist activity at human progesterone receptor expressed in HEK293 cells assessed as inhibition of […]-induced transcriptional activity by GRE-driven luciferase reporter gene assay. The class given is functional, cell-based. A digest of the protocol: (§1)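 Transcription assay in HEK293 cells cotransfected with full-length human receptor. Values are geometric means of at least duplicate determinations.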
A general note: A reporter such as luciferase makes a cellular process visible.

In assay [2] the target is T2, Mineralocorticoid receptor (Homo sapiens) (UniProt P08235).
T2 sequence (whole entry): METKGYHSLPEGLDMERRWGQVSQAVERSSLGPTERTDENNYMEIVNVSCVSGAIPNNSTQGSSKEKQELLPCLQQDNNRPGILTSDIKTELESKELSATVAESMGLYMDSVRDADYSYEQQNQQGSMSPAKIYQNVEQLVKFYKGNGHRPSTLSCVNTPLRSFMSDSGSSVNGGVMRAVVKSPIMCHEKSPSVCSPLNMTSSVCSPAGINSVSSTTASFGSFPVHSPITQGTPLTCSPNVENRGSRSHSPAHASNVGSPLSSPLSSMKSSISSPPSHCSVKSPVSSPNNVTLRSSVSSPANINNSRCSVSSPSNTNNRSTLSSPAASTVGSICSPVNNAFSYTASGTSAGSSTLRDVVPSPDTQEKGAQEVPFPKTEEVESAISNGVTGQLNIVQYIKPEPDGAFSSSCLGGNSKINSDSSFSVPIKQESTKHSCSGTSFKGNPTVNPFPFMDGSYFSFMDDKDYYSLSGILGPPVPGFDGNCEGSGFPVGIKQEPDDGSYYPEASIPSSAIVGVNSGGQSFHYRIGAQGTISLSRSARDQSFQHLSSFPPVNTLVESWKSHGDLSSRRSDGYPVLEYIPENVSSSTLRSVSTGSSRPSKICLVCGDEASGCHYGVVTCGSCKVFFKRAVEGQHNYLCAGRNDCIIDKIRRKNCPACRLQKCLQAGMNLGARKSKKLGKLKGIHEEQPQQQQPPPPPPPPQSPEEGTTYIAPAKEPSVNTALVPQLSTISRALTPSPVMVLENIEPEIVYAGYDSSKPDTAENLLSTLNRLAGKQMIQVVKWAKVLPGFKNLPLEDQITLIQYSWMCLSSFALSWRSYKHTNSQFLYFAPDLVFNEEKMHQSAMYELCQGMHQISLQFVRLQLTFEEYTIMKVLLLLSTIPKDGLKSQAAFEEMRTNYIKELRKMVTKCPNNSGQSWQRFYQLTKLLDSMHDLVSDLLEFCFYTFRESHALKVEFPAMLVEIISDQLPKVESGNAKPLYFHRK
Briefly: Antagonist activity at human mineralocorticoid receptor expressed in HEK293 cells assessed as inhibition of […]-induced transcriptional activity by GRE-driven luciferase reporter gene assay relative to untreated control. To be noted: concentration not given here. More on the design: concentration or dose not given beside the values. The class given is functional, cell-based. A digest of the protocol: as §1

The target in assay [3] is T3, Mineralocorticoid receptor (Homo sapiens, UniProt P08235).
T3 sequence (P08235 whole entry): T2 sequence (whole entry)
Briefly: Antagonist activity at human mineralocorticoid receptor expressed in HEK293 cells assessed as inhibition of […]-induced transcriptional activity by GRE-driven luciferase reporter gene assay. The class given is functional, cell-based. A digest of the protocol: as §1

Assay [4] deals with T1, Progesterone receptor. Briefly: Displacement of [3H]methyltrienolone from human progesterone receptor expressed in HEK293 cells. The class given is cell-based. A digest of the protocol: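 Competitive binding to recombinant full-length human receptors against tritium-labelled standards. Values are geometric means of at least duplicate determinations.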

Usually IC50 stands for the concentration needed to halve the response being measured. The term inhibition denotes the change of the read-out against control, counted positive when it falls. By Ki is commonly meant a dissociation constant, usually derived from enzyme kinetics or from competition with a known ligand. With `Cn1cc(-c2ccc(C#N)cc2)c2ccc(NS(C)(=O)=O)cc21`, the IC50 in assay [1] is 485 nM; in assay [3], over 10 µM. For the same compound, in assay [2], the inhibition was -2.2%. In addition, the Ki in assay [4] is 28 nM.

In the case of `CC(C)n1cc(-c2ccc(C#N)cc2)c2ccc(NS(C)(=O)=O)cc21`, the 50% inhibitory concentration (IC50) is 6.81 nM in assay [1] and over 10 µM in assay [3]. In assay [2], the inhibition was determined as 36.6%. Besides, in assay [4], the Ki is 0.795 nM.

As to `CCn1cc(-c2ccc(C#N)cc2)c2ccc(NS(C)(=O)=O)cc21`, the results for the IC50 in assay [1] and in assay [3] were 12.6 nM and over 10 µM, respectively. For the same compound, in assay [2], the inhibition is 23.8%. Besides, the affinity in assay [4], expressed as Ki, was 4.23 nM.

Regarding `Cc1cc(-c2cn(C(C)C)c3cc(NS(C)(=O)=O)ccc23)ccc1C#N`, the IC50 in assay [1] is 3.38 nM; in assay [3], over 10 µM. Further, the inhibition in assay [2] amounted to 56%. This compound also came in with a Ki in assay [4] of 0.298 nM.

For `CC(C)n1cc(-c2ccc(C#N)c(F)c2)c2ccc(NS(C)(=O)=O)cc21`, the IC50 in assay [1] came out at 2.29 nM; in assay [3], 8.15 µM. Besides, in assay [2], the inhibition was determined as 50.2%. The affinity in assay [4], expressed as Ki, was 0.214 nM.

`COc1cc(-c2cn(C(C)C)c3cc(NS(C)(=O)=O)ccc23)ccc1C#N`: the figures for the IC50 in assay [1] and in assay [3] were 7.28 nM and 2.42 µM, respectively. Further, the inhibition in assay [2] came out at 35.8%. In assay [4], this compound displayed a Ki of 1.45 nM.

On to `CC[C@@H](C)n1cc(-c2ccc(C#N)cc2)c2ccc(NS(C)(=O)=O)cc21`, for which the IC50 was 9.92 nM in assay [1] and over 10 µM in assay [3]. Besides, the inhibition in assay [2] was 39.2%. In addition, the affinity in assay [4] corresponds to a Ki of 0.834 nM.

On to `CC[C@H](C)n1cc(-c2ccc(C#N)cc2)c2ccc(NS(C)(=O)=O)cc21`, for which the IC50 in assay [1] worked out at 3.89 nM; in assay [3] it was 9.8 µM. Further, the inhibition in assay [2] stood at 43.4%. The Ki in assay [4] worked out at 0.32 nM.

`CC(c1ccc(F)cc1)(c1c[nH]c2c(NS(C)(=O)=O)cccc12)C1CC1` (stereo not given): the IC50 in assay [1] turned out to be 765 nM; in assay [3], 0.0641 µM. Besides, the inhibition in assay [2] was determined as 76.3%. For the same compound, in assay [4], the Ki is 454 nM.

For `COc1ccc(C(c2ccccc2)c2c[nH]c3ccccc23)cc1` (stereo not given), the values for the IC50 in assay [1] and in assay [3] were 3720 nM and over 10 µM, respectively. Besides, in assay [2], the inhibition came out at 40.8%. This compound also had an inhibition constant Ki in assay [4] of 478 nM.
